High-throughput results (PubChem BioAssay)
TDP2 absorb = blocks human TDP2 phosphodiesterase activity; O95551; recombinant TDP2, T5PNP hydrolysis, p-nitrophenol absorbance 415 nm; inhibition, % at 12.8 µM; 370,000 tested, 0.34% active;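 active = inhibition above the mean of all tested compounds plus 3 SD, set per campaign, cut at about 25% in these data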
Target sequence (O95551 whole entry, looked up): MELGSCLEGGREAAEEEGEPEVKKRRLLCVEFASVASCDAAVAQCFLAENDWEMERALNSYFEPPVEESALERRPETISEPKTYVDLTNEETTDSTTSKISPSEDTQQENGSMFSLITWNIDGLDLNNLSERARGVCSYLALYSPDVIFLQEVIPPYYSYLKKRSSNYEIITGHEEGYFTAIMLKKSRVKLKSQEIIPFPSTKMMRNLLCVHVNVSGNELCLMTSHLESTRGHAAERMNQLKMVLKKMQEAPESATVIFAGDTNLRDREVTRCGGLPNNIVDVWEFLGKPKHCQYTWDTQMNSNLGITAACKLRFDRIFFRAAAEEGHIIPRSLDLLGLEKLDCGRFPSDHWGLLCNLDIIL
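Assay system: Recombinant human TDP2 | Quantity: 120 nM TDP2 per well | Incubation: 2 h at 37 °C | Signal: Epi absorbance | Evaluation: Percent inhibition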
TCR-CD3 inh = blocks the human TCR-CD3 interaction. inhibition, % at 9.4 µM. AID 651800. 360,000 tested, 0.37% active. TAMRA-labeled TCR probe fluorescence, biochemical;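 also: recombinant mutant TCR 2C K166C tagged with TAMRA read by polarization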
ABHD4 inh = inhibitors of mouse ABHD4 | purified mABHD4, FP-Rh probe fluorescence polarization | inhibition, % at 8.92 µM | 370,000 tested, 0.54% active;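 active = inhibition exceeding the mean over every tested compound plus 3 SD, cut at about 30% in these data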
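Test system: mABHD4 protein | Buffer or medium: HEPES pH 7.0 buffer, 150 mM NaCl, 0.01% Pluronic F-127 | Probe or stimulus: FP-Rh fluorescent activity-based probe, added after compound pre-incubation | Timing: Pre-incubation 45 min, probe exposure 60 min, at 25 °C | Technique: Fluorescence polarization, excitation 525 nm, emission 598 nm, BODIPY TMR filters | Repeats: Single well per compound (singlicate)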
HTRA1 inh = HTRA1 (human) protease inhibition | AID 504803 | Q92743 | recombinant HTRA1, FP-rhodamine activity-based probe, fluorescence polarization | 340,000 tested, 0.5% active | inhibition, % at 5.96 µM; in the data active = inhibition above about 36%
SIAE inh = blocks human sialic acid acetylesterase; Q9HAT2; SIAE FP-Rh probe binding, fluorescence polarization; inhibition, % at 9.66 µM; 370,000 tested, 0.69% active; AID 1053197;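 active = inhibition above a cutoff: mean of compounds within the control limits plus 3 SD of those, cut at about 17% in these data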
PAD4 inh = inhibitors of human PAD4; Q9UM07; inhibition, % at 6.36 µM; 330,000 tested, 0.41% active; recombinant PAD4, RCA probe fluorescence polarization; AID 485272;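 active = percent inhibition above a cutoff equal to the mean of all tested compounds plus 3 SD, cut at about 15% in these data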
PAD4 confirm = PAD4 (human) inhibition, confirmed; shares compounds with PAD4 inh; inhibition, % at 6.36 µM; AID 488796; 1,200 tested, 28% active; recombinant PAD4, RCA probe fluorescence polarization;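 active = mean inhibition across replicates above the hit cutoff set by the earlier primary screen, cut at about 15% in these data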;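 also: inhibitors block active-site labeling by the probe so polarization falls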
HTRA1 inh conf = HTRA1 (human) inhibition, confirmation | shares compounds with HTRA1 inh | recombinant HTRA1, FP-rhodamine activity-based probe, fluorescence polarization | inhibition, % at 5.96 µM | 1,600 tested, 66% active | AID 540248;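 active = mean inhibition over three repeats above a set limit taken from the earlier primary screen, cut at about 37% in these data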;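 also: inhibitors block probe binding so polarization drops and inhibition rises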
BSA TAMRA ctr = BSA probe counter-screen for TCR-CD3 inhibitors; shares compounds with TCR-CD3 inh; TAMRA-labeled BSA probe fluorescence counterscreen; inhibition, % at 9.4 µM; 1,200 tested, 10% active; in the data active = inhibition above about 23%
TCR-CD3 conf = confirmation of human TCR-CD3 interaction inhibitors; shares compounds with TCR-CD3 inh; TAMRA-labeled TCR probe fluorescence binding assay; inhibition, % at 9.4 µM; 1,200 tested, 48% active; AID 652036
mABHD4 conf = ABHD4 (mouse) inhibition, FP confirmation | shares compounds with ABHD4 inh | 1,800 tested, 55% active | inhibition, % at 8.92 µM | purified mABHD4, FP-Rh probe fluorescence polarization;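 active = mean inhibition across replicates above the hit cutoff set in the primary screen, cut at about 30% in these data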
Hits are given with their value; – = inactive; · = no result given. Rows were chosen to be rich in hits. Some 2% of all compounds tested hit in one or more screens of this group. Rule as the data show it, unless noted: active = inhibition above about 19%; inactive = the rest.

SMILES	TDP2 absorb	TCR-CD3 inh	ABHD4 inh	HTRA1 inh	SIAE inh	PAD4 inh	PAD4 confirm	mABHD4 conf	others
COc1cccc(N2CCN(CC(=O)NCc3ccc(Cl)cc3)CC2)c1	–	·	–	·	–	·	·	·
O=C1/C(=C/C=C/c2ccco2)SC(=S)N1NS(=O)(=O)c1ccccc1	–	22	46	–	–	65	–	–	BSA TAMRA ctr=–;TCR-CD3 conf=21
Oc1cccc(C=NCc2ccccc2)c1O	–	29	45	55	18	21	–	43	HTRA1 inh conf=62
COc1ccc(/C=C/C(=O)NNC(=O)C(C)Oc2ccccc2F)cc1OC (centres undefined)	–	–	–	–	–	–	·	·
Cc1cc(O)ccc1N/C=C/c1onc(C)c1[N+](=O)[O-]	–	–	56	–	–	37	–	–
O=C(c1ccco1)N1CCC(Oc2cccnc2)CC1	–	·	–	·	–	·	·	·
Cn1c(-c2ccc([N+](=O)[O-])cc2)nc2ccccc21	–	–	–	–	–	–	·	·
C[C@@H]1[C@@H](c2ccccc2)c2cc3ccccc3nc2-c2nc3ccccc3cc2[C@@H]1C(=O)N1CCCC1	–	·	–	·	–	·	·	·
Cc1ccc(C=Nc2ccc(N(C)C)cc2)o1	–	–	40	52	–	25	–	34
C[C@@H]1CN([C@H](C)CO)C(=O)CCCn2nncc2CO[C@H]1CN(C)Cc1ccc2cccnc2c1	–	–	–	–	–	·	·	·
CCOC(=O)NC(=O)/C(C#N)=C\Nc1sccc1C(=O)OC	–	–	63	–	–	35	–	–
Cc1ccc(S(=O)(=O)N2C[C@H]3C(=O)C[C@@H]4C(=O)N(c5ccccc5)C(=O)[C@@H]4[C@@H]3C[C@H]2c2cccs2)cc1	–	–	–	·	–	·	·	·
O=C1CC(Nc2ccc(N3CCOCC3)cc2)C(=O)N1c1ccccc1F (centres undefined)	–	–	50	–	–	16	–	–
COc1ccc(CNC(=O)C2CCN(S(=O)(=O)c3ccc(N4CCCC4=O)cc3)CC2)cc1	–	–	–	–	–	·	·	·
CCN(CC)c1ccc(N=Cc2ccc(N(CC)CC)cc2O)cc1	–	–	39	65	–	17	–	–	HTRA1 inh conf=–
CC(C)n1cnc2c(NCc3ccccc3)cc(N[C@H](C)CO)cc21	·	·	·	45	·	46	32	·	HTRA1 inh conf=–
N#Cc1cccc(NS(=O)(=O)c2ccccc2Cl)c1	–	–	–	–	–	22.3	–	·
Cc1cccc(NC(=S)NCc2ccc3c(c2)cc(C)n3C)c1C	–	–	30	50	–	19	–	–	HTRA1 inh conf=–
CC1=NN(c2ccccc2)C(=O)/C1=C/c1cccc(C)c1	78.7	–	–	–	–	55.6	–	·
CCOc1ccccc1N1Cc2cc(C)c(C)cc2C1	–	–	–	–	–	–	·	·
Cc1ccc(-c2cc(C(=O)NN=Cc3cccc(Oc4ccccc4)c3)[nH]n2)cc1C	–	·	–	·	–	·	·	·
COc1ccc(/C=C(\C#N)C(=O)OCC(=O)Nc2ccc(-c3nc4ccc(C)cc4s3)cc2)cc1	–	–	–	–	–	–	·	·
CCN(CC)C(=O)c1ccc(-c2nnc(Nc3ccc(C(=O)N(C)C)cc3)c3ccccc23)cc1	–	–	–	–	–	–	·	·
O=c1[nH]nc(CNc2ccc(O)cc2)c2ccccc12	–	89	82	85	79	55	–	37	HTRA1 inh conf=–;BSA TAMRA ctr=–;TCR-CD3 conf=–
